ChEMBL document CHEMBL1124035, “1-Amino-substituted 4-methyl-5H-pyrido[4,3-b]indoles (gamma-carbolines) as tricyclic analogues of ellipticines: a new class of antineoplastic agents” (1988)

Legend:
Mus musculus [1] = experiment: Antitumor activity against C38 adenocarcinoma cells at a dose of 75 mg/kg administered intravenously to mice; tumor volume at D32 (T/C); assay type: functional, MC-38; conditions: route intravenous
Outline: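 Hybrid BD F1 mice, 10 per group, were implanted sc with a standard 3-mm3 C38 colon adenocarcinoma fragment. Drugs were given iv at the stated doses on D1 or on D2 + D9. Read-out was tumor size in treated versus control mice (T/C) at the day stated.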

Mus musculus [2] = experiment: Survivors at day 60 when a dose of 1.25 mg/kg to B16 melanoma infected mice; 0/10
Mus musculus [3] = experiment: Median survival day of B16 melanoma infected mice when a dose of 2.5 mg/kg administered intraperitoneally; assay type: functional; conditions: route intraperitoneal
Outline: (§1)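 B16 melanoma in hybrid BD F1 mice. At D0 each mouse was inoculated ip with 0.5 mL of homogenate made from 1 g of tumour in 10 mL of physiological serum. Compounds were given ip daily at the stated doses for 9 days (D1-9), with cis-platinum 0.5 mg/kg under the same schedule as positive control.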

Mus musculus [4] = experiment: Weight change in g when a dose of 100 mg/kg intravenous administration to P388 leukemia mice model; assay type: functional
Outline: (§2)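 Mice (10 per group) were inoculated ip at D0 with 10^6 P388 leukemia cells and given a single iv dose at D1. Read-outs were weight change (g), median survival day, T/C % versus controls and survivors at D30.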

Mus musculus [5] = experiment: Survivors at day D38 when a dose of 100 mg/kg administered intravenously to C38 adenocarcinoma cell lines on D1 to mice; 10/10; assay type: functional, MC-38; conditions: route intravenous
Outline: (§3)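 Hybrid BDF1 mice, 10 per test, were implanted sc with a standard 3-mm³ fragment of C38 colon adenocarcinoma. Drug was given iv either on D1 alone or on D2 and D9. Animals were followed per NCI (Geran) protocol.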

Mus musculus [6] = experiment: Median survival day in P388 leukemia mice model when a dose of 100 mg/kg administered intravenously; assay type: functional; conditions: route intravenous
Outline: (§4)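 P388 leukaemia in CDF1 hybrid mice, 10 per group. At D0, 10^6 viable cells were inoculated ip, followed by a single iv dose on D1. Weight change, median survival day, T/C (treated/control median survival × 100) and survivors at D30 were recorded.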

Mus musculus [7] = experiment: Weight change in g when a dose of 40 mg/kg intravenous administration to L1210 leukemia mice model; assay type: functional
Outline: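 Mice received 10^5 L1210 leukemia cells ip at D0, then a single iv drug dose at D1. Read-outs were weight change (g), median survival day, T/C % and survivors at D30.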

Mus musculus [8] = experiment: Weight change in g when a dose of 5 mg/kg administered intraperitoneally B16 melanoma infected mice; assay type: functional; conditions: route intraperitoneal
Outline: (§5)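 Hybrid BDF1 mice were inoculated ip at D0 with 0.5 mL of B16 melanoma homogenate (1 g tumor in 10 mL physiological serum). Drug was given ip daily on days 1-9, with cis-platinum 0.5 mg/kg as positive control on the same schedule.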

Mus musculus [9] = experiment: Survivors at day 30 when a dose of 40 mg/kg to P388 leukemia model; 1/10; assay type: functional
Mus musculus [10] = experiment: Weight change in g when a dose of 10 mg/kg administered intraperitoneally B16 melanoma infected mice; assay type: functional; conditions: route intraperitoneal; outline: as §5
Mus musculus [11] = experiment: Median survival day of B16 melanoma infected micee when a dose of 5 mg/kg administered intraperitoneally; assay type: functional; conditions: route intraperitoneal; outline: as §1
Mus musculus [12] = experiment: Weight change in g at a dose of 50 mg/kg intravenous administration to P388 leukemia model; assay type: functional; outline: as §2
Mus musculus [13] = experiment: Survivors at day 30 when a dose of 20 mg/kg administered to P388 leukemia model when tested in 10 mice; assay type: functional
Outline: (§6)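 P388 leukaemia in CDF1 hybrid mice, 10 per group. At D0, 10^6 viable cells were inoculated ip, followed by a single ip dose of drug in distilled water on D1. Weight change, median survival day, T/C (treated/control median survival × 100) and survivors at D30 were recorded. Controls were 20 mice.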

Mus musculus [14] = experiment: Weight change in g when a dose of 5 mg/kg administered intraperitoneally to B16 melanoma infected mice; assay type: functional; conditions: route intraperitoneal; outline: as §5
Mus musculus [15] = experiment: Median survival day of P388 leukemia infected mice, when a dose of 5 mg/kg administered intraperitoneally; assay type: functional; conditions: route intraperitoneal; outline: as §6
Mus musculus [16] = experiment: Survivors at day 30 when a dose of 5 mg/kg administered to P388 leukemia infected when tested in 10 mice; assay type: functional
Mus musculus [17] = experiment: Weight change in g when a dose of 2.5 mg/kg administered intraperitoneally to B16 melanoma infected mice; assay type: functional; conditions: route intraperitoneal; outline: as §5
Mus musculus [18] = experiment: Antitumor activity against P388 cells at a dose of 5 mg/kg administered intraperitoneally to mice; assay type: functional; conditions: route intraperitoneal
Mus musculus [19] = experiment: Weight change in g when a dose of 10 mg/kg administered intraperitoneally to P388 leukemia infected mice; assay type: functional; conditions: route intraperitoneal
Outline: (§7)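 P388 model with a single ip dose. Mice (10 per group) were inoculated ip at D0 with 10^6 P388 cells and given one ip drug dose at D1. Body-weight change (g), median survival day, T/C and survivors at D30 were recorded.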

Mus musculus [20] = experiment: Survivors at day 30 when a dose of 100 mg/kg administered intravenously to P388 (iv) to L1210 leukemia mice model; assay type: functional
Mus musculus [21] = experiment: Median tumoral volume in C38 adenocarcinoma model when a dose of 50 mg/kg administered intravenously on D1 to mice; assay type: functional; conditions: route intravenous
Outline: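 Geran protocol in hybrid BDF1 mice, 10 per test, implanted sc with a standard 3-mm³ fragment of C38 colon adenocarcinoma. Drug was given iv at the stated doses on D1, or on D2 + D9, and tumor growth was followed.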

Mus musculus [22] = experiment: Weight change in g when a dose of 5 mg/kg administered intraperitoneally to P388 leukemia infected mice; assay type: functional; conditions: route intraperitoneal; outline: as §7
Mus musculus [23] = experiment: Survivors at day 60 when a dose of 10 mg/kg to B16 melanoma infected when tested in 10 mice; assay type: functional
Mus musculus [24] = experiment: Median survival day of B16 melanoma infected mice, when a dose of 1.25 mg/kg administered intraperitoneally; conditions: route intraperitoneal
Mus musculus [25] = experiment: Median survival day in P388 cell line when a dose of 100 mg/kg administered intravenously to mice; assay type: functional; conditions: route intravenous; outline: as §4
Mus musculus [26] = experiment: Survivors at day D32 when a dose of 50 mg/kg administered intravenously to mice (C38 adenocarcinoma cell lines) when tested in 10 mice; assay type: functional; conditions: route intravenous; outline: as §3
Mus musculus [27] = experiment: Survivors at day D30 when a dose of 20 mg/kg administered intravenously to L1210 leukemia mice model; assay type: functional; conditions: route intravenous
Mus musculus [28] = experiment: Survivors at day D32 when a dose of 25 mg/kg administered intravenously to mice (C38 adenocarcinoma cell lines) when tested in 10 mice; assay type: functional; conditions: route intravenous; outline: as §3
Mus musculus [29] = experiment: Antitumor activity against P388 cells at a dose of 20 mg/kg administered intraperitoneally P388 Leukemia model; assay type: functional; conditions: route intraperitoneal
Outline: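 Mice were inoculated ip with 10^6 P388 leukemia cells at D0, then given a single ip drug dose on D1. Weight change was recorded. T/C % = median survival day of treated / controls × 100; survivors counted at D30; 10 mice per dose group, 20 controls.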

Mus musculus [30] = experiment: Survivors at day 30 when a dose of 80 mg/kg to P388 leukemia model; 0/10; assay type: functional
Mus musculus [31] = experiment: Median survival day in B16 melanoma cell line when a dose of 5 mg/kg administered intraperitoneally to mice; assay type: functional; conditions: route intraperitoneal; outline: as §1
Mus musculus [32] = experiment: Median survival day in B16 melanoma cell line when a dose of 20 mg/kg administered intraperitoneally to mice; assay type: functional; conditions: route intraperitoneal; outline: as §1

With `CCN(CC)CCCNc1ncc(C)c2c1c1cc(O)ccc1n2C` the Tumor volume (Mus musculus [1]) was 13%, the Survivors (Mus musculus [2]) was 0 and the Median survival day (Mus musculus [3]) was 35.25. For the same compound, the Weight change (Mus musculus [4]) was -1.6 g, the Survivors (Mus musculus [5]) was 10 and the Median survival day (Mus musculus [6]) was 24.3. For the same compound, the Weight change (Mus musculus [7]) was -0.2 g, the Weight change (Mus musculus [8]) was 0.2 g and the Survivors (Mus musculus [9]) was 1. For the same compound, the Weight change (Mus musculus [10]) was -1 g and the Median survival day (Mus musculus [11]) was 41.25.
In the case of `Cc1cnc(NCCCN(C)C)c2c3cc(O)ccc3n(C)c12`, the Weight change (Mus musculus [12]) is reported as 0.5 g, the Survivors (Mus musculus [13]) is reported as 1 and the Weight change (Mus musculus [14]) is reported as -0.2 g. It also gave a Median survival day (Mus musculus [15]) of 19.75, a Survivors (Mus musculus [16]) of 0 and a Weight change (Mus musculus [17]) of 0.1 g. It also gave a T/C (Mus musculus [18]) of 173%, a Weight change (Mus musculus [19]) of -1.4 g and a Survivors (Mus musculus [20]) of 4. The Median tumoral volume (Mus musculus [21]) was 2.73 cm*3, the Weight change (Mus musculus [22]) was -1.2 g and the Survivors (Mus musculus [23]) was 0. It also gave a Median survival day (Mus musculus [24]) of 29.75, a Median survival day (Mus musculus [25]) of 25.75 and a Survivors (Mus musculus [26]) of 10. For the same compound, the Survivors (Mus musculus [27]) was 0 and the Survivors (Mus musculus [28]) was 10.
`CCN(CC)CCCNc1[nH]cc(C)c2nc3ccc(O)cc3c1-2` was tested, and the T/C (Mus musculus [29]) was 139%, the Survivors (Mus musculus [30]) was 0 and the Median survival day (Mus musculus [31]) was 48. For the same compound, the Median survival day (Mus musculus [32]) was 58.
